Data published in paper PMC3733499 (Thrombosis and haemostasis, 2013).
Changes are numbered by the printed parent chain. In names and notes the source's numbering stands. Where a SMILES comes first, the peptide text is derived from it.

What was measured:
mAb S4 = assay: Binding of mAb S4 to immobilized peptides; conditions: peptide coated at 20 μM, mAb S4 26 nM, anti-mouse IgG detection
Outline: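 Wells coated with peptide and blocked with I-Block; mAb S4 at 26 nM incubated in the wells. Bound antibody detected with anti-mouse IgG, then biotinylated secondary antibody, streptavidin-alkaline phosphatase and phosphatase substrate. Wash solution was HBS with 0.1% porcine skin gelatin and 2 mM CaCl2. Signal from noncoated blocked wells subtracted from coated wells.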

[1] = biological target: T1, prothrombinase (FXa/FVa/PL) (Homo sapiens, UniProt P00742+P12259); assay: Purified component prothrombinase assay with FVa and PL; assay type: biochemical; conditions: for FVa-dependent inhibition of prothrombinase activity: peptide preincubated 10 min with FVa/FXa/PL
[2] = test system: FXa-induced clotting of PS-depleted plasma (PSdP); assay: FXa-1-stage clotting assay without exogenous PL; assay type: cell-based, human; conditions: no exogenous PL, base clotting time 98 sec
Outline: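 Human PS-depleted plasma mixed with HBS-BSA containing purified human PS (up to 379 nM) with or without neutralizing mAb S4, plus FXa. No exogenous phospholipid added. Incubated 3 min at 37°C, recalcified with CaCl2 (33 mM stock), and clotting time measured on a coagulometer. FXa standard curves without PS (up to 19 pM as 100%) converted clotting times to % FXa activity.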

[3] = biological target: T1, prothrombinase (FXa/FVa/PL); conditions: ref [9], cited from earlier work
[4] = test system: platelet and fibrin deposition; conditions: PS infused without APC; ref [15]; cited from earlier work
prothrombinase (FXa/FVa) = assay: Purified component prothrombinase assay with FVa, without PL; assay type: biochemical, human; conditions: absence of PL; data not shown
Factor Xa (Homo sapiens) = Factor Xa (Homo sapiens) (UniProt P00742); conditions: cited from earlier work
Factor Va (Homo sapiens) = Factor Va (Homo sapiens) (UniProt P12259); conditions: cited from earlier work
Factor Va [5] = biological target: T2, Factor Va (human, UniProt P12259 29-737; P12259 1574-2224); assay: ELISA
T2 sequence (looked up) 1: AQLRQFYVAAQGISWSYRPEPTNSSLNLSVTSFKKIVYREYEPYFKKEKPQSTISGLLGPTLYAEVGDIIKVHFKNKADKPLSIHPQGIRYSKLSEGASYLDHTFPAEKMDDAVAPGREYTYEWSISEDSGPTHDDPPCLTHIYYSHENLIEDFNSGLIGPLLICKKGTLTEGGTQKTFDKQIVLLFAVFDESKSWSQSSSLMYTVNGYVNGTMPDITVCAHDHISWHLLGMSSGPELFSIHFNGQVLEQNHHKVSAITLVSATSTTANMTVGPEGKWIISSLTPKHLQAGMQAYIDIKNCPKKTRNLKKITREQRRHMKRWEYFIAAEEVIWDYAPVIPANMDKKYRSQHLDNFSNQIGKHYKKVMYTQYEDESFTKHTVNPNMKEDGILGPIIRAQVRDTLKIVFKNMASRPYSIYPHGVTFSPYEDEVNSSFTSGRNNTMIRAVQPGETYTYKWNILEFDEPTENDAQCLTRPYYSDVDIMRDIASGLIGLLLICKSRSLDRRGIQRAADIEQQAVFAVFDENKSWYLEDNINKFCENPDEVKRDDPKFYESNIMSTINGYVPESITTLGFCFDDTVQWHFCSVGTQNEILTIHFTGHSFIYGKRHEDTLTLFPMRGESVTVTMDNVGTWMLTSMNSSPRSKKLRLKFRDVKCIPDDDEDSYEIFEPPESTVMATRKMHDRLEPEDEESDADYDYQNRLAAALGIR
T2 sequence (looked up) 2: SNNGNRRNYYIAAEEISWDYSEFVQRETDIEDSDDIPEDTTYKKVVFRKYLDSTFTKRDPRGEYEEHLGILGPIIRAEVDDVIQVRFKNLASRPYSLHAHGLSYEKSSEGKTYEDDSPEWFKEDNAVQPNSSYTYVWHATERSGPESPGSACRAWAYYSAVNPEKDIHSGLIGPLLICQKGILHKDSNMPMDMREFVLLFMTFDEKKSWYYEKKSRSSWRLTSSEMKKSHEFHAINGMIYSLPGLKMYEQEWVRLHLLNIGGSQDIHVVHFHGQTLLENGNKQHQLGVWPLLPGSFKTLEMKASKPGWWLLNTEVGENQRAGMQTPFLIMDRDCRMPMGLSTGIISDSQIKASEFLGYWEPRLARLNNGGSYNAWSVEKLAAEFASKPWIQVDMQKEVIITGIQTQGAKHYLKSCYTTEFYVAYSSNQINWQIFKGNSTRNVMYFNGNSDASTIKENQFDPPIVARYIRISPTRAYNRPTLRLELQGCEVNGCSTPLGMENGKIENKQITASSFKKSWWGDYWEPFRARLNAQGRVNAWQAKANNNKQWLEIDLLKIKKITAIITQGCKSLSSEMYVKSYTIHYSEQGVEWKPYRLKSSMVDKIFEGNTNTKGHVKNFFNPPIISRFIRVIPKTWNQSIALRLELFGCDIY

FXa = conditions: recombinant; ref [39]; cited from earlier work
FVa = conditions: recombinant; ref [39]; cited from earlier work
APC = conditions: recombinant; ref [39]; cited from earlier work
[6] = Thr37 to Met mutation; ref [28]; cited from earlier work
[7] = test system: activated protein C (APC); conditions: Thr37 to Met mutation; ref [28]; cited from earlier work
Factor Va [8] = biological target: T2, Factor Va; assay: ELISA; remark: listed apart in the source
Factor Va [9] = biological target: T2, Factor Va; assay: ELISA; remark: listed apart in the source

T1 sequence (P00742 41-179 partner limits assumed, one chain of several): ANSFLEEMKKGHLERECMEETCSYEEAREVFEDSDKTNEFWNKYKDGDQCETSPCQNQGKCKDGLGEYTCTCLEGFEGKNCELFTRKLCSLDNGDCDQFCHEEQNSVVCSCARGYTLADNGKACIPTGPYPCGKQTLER
T1 sequence (P00742 235-488 partner limits assumed, one chain of several): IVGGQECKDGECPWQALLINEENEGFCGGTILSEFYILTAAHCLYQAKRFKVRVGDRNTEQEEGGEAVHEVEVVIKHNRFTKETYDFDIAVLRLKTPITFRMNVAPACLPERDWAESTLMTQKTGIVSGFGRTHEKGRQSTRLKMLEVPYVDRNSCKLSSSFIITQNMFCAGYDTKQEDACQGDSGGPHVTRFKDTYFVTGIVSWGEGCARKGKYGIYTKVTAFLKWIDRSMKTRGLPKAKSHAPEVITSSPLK
Sequence of Factor Xa (Homo sapiens) (P00742 235-488): as the sequence (P00742 235-488 partner limits assumed, one chain of several) above

Molecule: 54–67: peptide representing PS residues 54–67 (TSR) (GLFTAARQSTNAYP; UniProt P07225 95-108, looked up, fragment)
- Binding of mAb S4 to immobilized peptide (mAb S4): detected

Molecule: CC(C)C[C@H](NC(=O)[C@H](CS)NC(=O)[C@@H](NC(=O)[C@H](CC(C)C)NC(=O)[C@H](Cc1ccc(O)cc1)NC(=O)[C@H](CCCCN)NC(=O)[C@@H]1CCCN1C(=O)[C@H](Cc1ccc(O)cc1)NC(=O)[C@H](Cc1ccccc1)NC(=O)[C@H](Cc1ccc(O)cc1)NC(=O)[C@H](CC(=O)O)NC(=O)[C@@H](N)[C@@H](C)O)C(C)C)C(=O)N[C@@H](CCCNC(=N)N)C(=O)N[C@@H](CO)C(=O)O [PSP37, TDYFYPKYLVCLRS] (H-TDYFYPKYLVCLRS-OH)
- IC50 [1]: 11000 nM
- Inhibition of prothrombinase ([1]; 40 μM peptide): 90%

Molecule: PS: immunoaffinity-purified free plasma protein S retaining Zn^2+
- Maximal prolongation of clotting time by PS [2]: 95 s
- Vmax alteration by PS ([3]; at 60% inhibition): 2.2 fold
- Km alteration by PS [3]: 2 fold
- Inhibition of platelet and fibrin deposition [4]: inhibited platelet and fibrin deposition

Molecule: PSP30: 14-mer peptide, PS residues 30–43 (VFENDPETDYFYPK; UniProt P07225 71-84, looked up, fragment)
- FVa-dependent inhibition of prothrombinase activity [1]: did not inhibit prothrombinase

Molecule: PSP48: 14-mer peptide, PS residues 48–61 (LRSFQTGLFTAARQ; UniProt P07225 89-102, looked up, fragment)
- FVa-dependent inhibition of prothrombinase activity [1]: did not inhibit prothrombinase

Molecule: Phospholipase A2
- Effect of phospholipase A2 on PS inhibition (prothrombinase (FXa/FVa)): no effect on PS inhibition
- Effect of phospholipase A2 on prothrombinase activity (prothrombinase (FXa/FVa)): no effect on prothrombinase activity
- Effect of phospholipase A2 on prothrombinase activity ([1]; mixtures that contained PL, data not shown): greatly diminished

Molecule: Protein S (from UniProt P07225)
- Kd (Factor Xa (Homo sapiens)): 18 nM
- Kd (Factor Va (Homo sapiens)): 33 nM

B1: Protein S (natural protein, human, UniProt P07225 42-676, looked up)
chain: ANSLLEETKQGNLERECIEELCNKEEAREVFENDPETDYFYPKYLVCLRSFQTGLFTAARQSTNAYPDLRSCVNAIPDQCSPLPCNEDGYMSCKDGKASFTCTCKPGWQGEKCEFDINECKDPSNINGGCSQICDNTPGSYHCSCKNGFVMLSNKKDCKDVDECSLKPSICGTAVCKNIPGDFECECPEGYRYNLKSKSCEDIDECSENMCAQLCVNYPGGYTCYCDGKKGFKLAQDQKSCEVVSVCLPLNLDTKYELLYLAEQFAGVVLYLKFRLPEISRFSAEFDFRTYDSEGVILYAESIDHSAWLLIALRGGKIEVQLKNEHTSKITTGGDVINNGLWNMVSVEELEHSISIKIAKEAVMDINKPGPLFKPENGLLETKVYFAGFPRKVESELIKPINPRLDGCIRSWNLMKQGASGIKEIIQEKQNKHCLVTVEKGSYYPGSGIAQFHIDYNNVSSAEGWHVNVTLNIRPSTGTGVMLALVSGNNTVPFAVSLVDSTSEKSQDILLSVENTVIYRIQALSLCSDQQSHLEFRVNRNNLELSTPLKIETISHEDLQRQLAVLDKAMKAKVATYLGGLPDVPFSATPVNAFYNGCMEVNINGVQLDLDEAISKHNDIRAHSCPSVWKKTKNS
- binding result (Factor Va [5]): binds

B2: K155E PS: recombinant K155E PS, prevalent Japanese mutation (protein, UniProt P07225 42-676, looked up, variant K155E)
Vitamin K-dependent protein S: B1 chain with K155E
- Binding to FXa (FXa): defective binding to FXa and to APC
- Binding to FVa (FVa): normal binding to FVa
- Binding to APC (APC): defective binding to FXa and to APC

B3: T37M PS: recombinant PS with mutation of Thr37 to Met (protein, UniProt P07225 42-676, looked up, variant T37M)
Vitamin K-dependent protein S: B1 chain with T37M
- Affinity for phospholipids [6]: diminished affinity for phospholipids
- Decrease in APC cofactor activity [7]: 3.6 fold

Molecule: TDYFYPKYLVCLRS [Peptide PSP37 (protein S residues 37-50)]
- Kd (Factor Va [8]): 14 nM
- IC50 (Factor Va [9]): 15000 nM
